hERG protect – compounds protecting human hERG from proarrhythmic drug block; Q12809; 0.51% of 310,000 active; CHO-hERG, FluxOR thallium flux, dofetilide IC70 present; activation (rescue from dofetilide block), less the hit threshold, % at 10 µM;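 active = activation above the mean of controls blocked by dofetilide plus 5 SD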;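 also: thallium influx through hERG after potassium depolarization seen as dye fluorescence rise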
KCNQ1 inh – blocks the human KCNQ1 potassium channel; B-score at 10 µM; CHO-K1 KCNQ1, FluxOR thallium flux fluorescence; hits give high values; P51787; AID 2642; 1.3% of 310,000 active;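 active = compounds whose thallium flux B-score, printed positive for inhibition, exceeds three library SD while starting fluorescence stays within three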;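 also: channel opened by potassium depolarization with thallium stimulus after 20 min compound exposure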
KCNK3 block – human KCNK3 channel inhibition, primary screen | O14649 | CHO-KCNK3 thallium flux, FluxOR fluorescence; hits give low values | B-score at 10 µM | 0.84% of 340,000 active | AID 602410;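 active = B-score under library mean minus 4 SD, starting fluorescence ratio at most library mean plus 5 SD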;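 also: more negative B-score means stronger inhibition of thallium flux through KCNK3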
Target sequence (O14649 whole entry, looked up): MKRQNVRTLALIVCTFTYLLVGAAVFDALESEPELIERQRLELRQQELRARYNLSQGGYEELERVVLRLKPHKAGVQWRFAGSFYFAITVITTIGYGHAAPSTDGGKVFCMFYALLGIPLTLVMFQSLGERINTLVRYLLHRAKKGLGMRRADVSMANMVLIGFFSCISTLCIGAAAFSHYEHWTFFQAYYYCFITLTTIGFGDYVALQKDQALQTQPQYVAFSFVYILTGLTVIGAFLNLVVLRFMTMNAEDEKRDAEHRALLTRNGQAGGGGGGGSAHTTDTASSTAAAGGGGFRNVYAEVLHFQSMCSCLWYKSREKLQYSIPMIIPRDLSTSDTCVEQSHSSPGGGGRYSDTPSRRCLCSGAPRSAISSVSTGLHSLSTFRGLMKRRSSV
KCNK9 inh-1 – blocks the human KCNK9 two-pore domain potassium channel | Q9NPC2 | HEK293 KCNK9, FluxOR thallium flux fluorescence; hits give low values | 1.2% of 310,000 active | B-score at 10 µM;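 active = ratio B-score over 3 SD below the library mean, with starting fluorescence within 5 SD of its mean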;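 also: negative B-score means less thallium flux so channel inhibition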
KCNQ1 act – human KCNQ1 channel potentiation or activation; 0.35% of 310,000 active; P51787; B-score at 10 µM; CHO-K1 KCNQ1, thallium flux FluxOR fluorescence; hits give high values;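 active = fluorescence ratio B-score, a plate-corrected score, at least three library SD, with initial intensity B-score within 5 SD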
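System: Stable KCNQ1 CHO-K1 line | Incubation: 90 min dye loading and 20 min compound exposure, both at room temperature | Measure: Ratio B score | Medium: Assay buffer for compound exposure, DMSO matched across wells | Compound dosing: Single-concentration screen | Probe or stimulus: K+/Tl+ depolarizing stimulus | Measured by: Kinetic FluxOR fluorescence, 10 s baseline plus 110 s post-stimulus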
Kir21 inh – Kir2.1 (mouse) channel inhibition. 0.85% of 310,000 active. B-score at 10 µM. HEK293-Kir2.1, FluxOR thallium flux fluorescence; hits give low values. P35561;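 active = fluorescence ratio B-score at or below minus 3 SD of library scores, with starting-brightness B-score within 2 SD, cut at about -4.2 in these data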;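 also: channel flux triggered by added potassium and thallium sulfate stimulus; B-score of peak minus minimum fluorescence over baseline after thallium stimulus; more negative B-score means stronger Kir2.1 block with less thallium influx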
hERG ctr – counter-screen for Kir2.1 inhibitors: effect on human hERG; 20% of 320 active; hERG-expressing cells, thallium flux; AID 2236; shares compounds with Kir21 inh; inhibition, % at 10 µM;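 also: host cells are CHO cells stably expressing hERG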
KCNK9 inh-2 – tests whether Kir2.1 inhibitors also affect human KCNK9; shares compounds with Kir21 inh; KCNK9-expressing cells, ion flux inhibition; inhibition, % at 10 µM; 5% of 320 active; AID 2329
Kir21 ephys inh – blocks mouse Kir2.1 current in automated electrophysiology | shares compounds with Kir21 inh | inhibition, % at 25 µM | Kir2.1 cells, automated patch-clamp current inhibition | 71% of 320 active
Active calls of the source: *; i = inactive; · = not tested or not shown. Hits are enriched below; roughly 3.7% of the tested compounds scored in any of these assays. Unless noted, no rule for the calls is given here.

SMILES	hERG protect	KCNQ1 inh	KCNK3 block	KCNK9 inh-1	KCNQ1 act	Kir21 inh	hERG ctr	KCNK9 inh-2	Kir21 ephys inh
Cc1nc2ccc(NC(=S)NC3CCCCC3)cc2nc1C	-5	i	i	i	i	1.1	·	·	·
Cc1cccc(Oc2sc(C(=O)c3ccccc3)c(N)c2C#N)c1	·	·	i	·	·	·	·	·	·
CC(O)CNCCCOc1cccc(Oc2ccccc2)c1 (stereo not drawn)	-5	i	i	i	i	-7.6*	i	i	77%*
O=C(Cn1c(=O)oc2ccccc21)Nc1ccc(Cl)cc1Cl	-6	i	i	i	i	-0.99	·	·	·
CC(C)c1nc(N2CCN(C(=O)c3ccco3)CC2)c(C#N)c2c1COC(C)(C)C2	-21	i	i	i	i	-2.1	·	·	·
Cc1ccc(CNCC(O)(c2ccccc2)c2ccccc2)cc1	-10	i	i	i	i	-9.2*	i	i	i
Fc1cc(Cl)ccc1NC1=NCCCCC1	-3	i	i	i	i	0.71	·	·	·
Cc1[nH]n(-c2ccccc2)c(=O)c1S(=O)(=O)c1ccccc1	-14	i	i	i	i	-15*	i	i	66%*
COc1ccc(NC(=O)CNC(=O)C23CC4CC(CC(C4)C2)C3)c(OC)c1	-15	i	i	i	i	-2	·	·	·
COc1cccc(OC)c1OCCOc1ccccc1OC(C)C	-8	i	i	i	i	-11*	i	i	42%*
COc1ccc(-n2cc(-c3ccccc3)[n+]3c2CCCCC3)cc1	-17	i	i	i	i	-0.26	·	·	·
CC1=CC(C)(C)N(C(=O)CSc2nnc(C)s2)c2ccc(C)cc21	-6	i	i	i	i	-7.1*	i	i	8.3%*
Cc1c(Br)cc(C(=O)OC2CCN(C)CC2)c(C)c1C	-12	i	i	i	i	-10*	i	i	45%*
CC(=O)N1CCN(C(=O)c2ccc(S(=O)(=O)Nc3cccc(C(F)(F)F)c3)cc2)CC1	-15	i	i	i	i	4	i	i	i
Cc1cccc(N2CCN(C(=O)c3ccc4ccccc4c3)CC2C)c1 (stereo not drawn)	·	·	i	·	·	·	·	·	·
CCOC(=O)c1cccc(NC(=O)c2ccc(NC(=O)c3ccco3)cc2)c1	-9	i	i	i	i	0.03	·	·	·
CCN(Cc1ccccc1)S(=O)(=O)c1ccc2c(c1)NC(=O)CS2	-10	i	i	i	i	-5.8*	i	i	i
CCOC(=O)/C(=C/c1ccc(OC(=O)c2ccncc2)cc1)C(C)=O	-14	i	i	i	i	-1	·	·	·
CCCCCCSC1=C(C#N)C(c2ccc(C)o2)CC(=O)N1 (stereo not drawn)	-4	i	i	i	i	-6*	i	i	i
CC(C)N(Cc1ccccc1)S(=O)(=O)c1ccc(Cl)nc1	-15	i	i	i	i	-6.9*	i	i	33%*
Clc1ccc(CNC2CCN(Cc3ccccc3)CC2)cc1	-4	i	i	i	i	-13*	58%*	i	55%*
Cc1ccccc1Cn1c(=N)n(CC(O)c2ccco2)c2ccccc21 (stereo not drawn)	-13	i	i	i	i	-5.9*	50%*	i	i
O=C1C2CCCCC2C(=O)N1Cc1ccccc1 (stereo not drawn)	-4	i	i	i	i	0.6	·	·	·
COC(=O)C1Cc2ccccc2CN1S(=O)(=O)c1ccc(F)cc1 (stereo not drawn)	-9	i	i	i	i	-2.7	·	·	·
